High-throughput results (PubChem)
OX1R antag-1: OX1R (human) antagonism; OX1R-expressing cells, FRET antagonist read-out; inhibition, % at 6.6 µM; 330,000 compounds, 1.8% hits; O43613; in the data active = inhibition mostly above about 38%, no sharp cut-off; inactive = mostly below about 40%
Target sequence (O43613 whole entry, looked up): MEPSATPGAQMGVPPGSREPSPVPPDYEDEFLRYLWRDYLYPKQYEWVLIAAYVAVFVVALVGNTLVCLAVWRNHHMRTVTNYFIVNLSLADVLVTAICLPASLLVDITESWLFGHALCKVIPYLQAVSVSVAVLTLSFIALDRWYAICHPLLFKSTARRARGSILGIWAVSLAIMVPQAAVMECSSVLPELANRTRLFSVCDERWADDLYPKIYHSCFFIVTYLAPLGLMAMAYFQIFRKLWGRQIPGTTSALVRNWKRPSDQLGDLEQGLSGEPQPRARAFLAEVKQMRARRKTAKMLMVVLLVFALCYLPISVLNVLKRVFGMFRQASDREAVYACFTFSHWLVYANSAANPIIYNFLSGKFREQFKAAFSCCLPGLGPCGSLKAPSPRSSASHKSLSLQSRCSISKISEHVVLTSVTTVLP
TAAR1 antag: antagonists of human TAAR1; inhibition, % at 3 µM; Q96RJ0; 360,000 compounds, 1.5% hits; CHO RD-HGA16 TAAR1, Fluo-8 calcium fluorescence, antagonist;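 active = inhibition above a per-plate cutoff, the mean inhibition of test compounds on that plate plus 3 SD, cut at about 49% in these data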
Target sequence (Q96RJ0 whole entry, looked up): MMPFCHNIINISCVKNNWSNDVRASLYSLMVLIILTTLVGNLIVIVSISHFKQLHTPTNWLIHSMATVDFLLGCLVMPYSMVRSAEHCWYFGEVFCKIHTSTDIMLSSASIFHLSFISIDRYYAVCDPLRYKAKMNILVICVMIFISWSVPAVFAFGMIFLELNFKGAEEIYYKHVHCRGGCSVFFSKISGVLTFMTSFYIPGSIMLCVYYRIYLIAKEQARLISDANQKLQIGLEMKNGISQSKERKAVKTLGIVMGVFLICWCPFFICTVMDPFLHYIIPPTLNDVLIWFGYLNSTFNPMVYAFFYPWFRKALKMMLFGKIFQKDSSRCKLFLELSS
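Test system – hTAAR1-expressing CHO RD-HGA16 cells, Gα16-coupled · Also added – β-PEA at EC80 concentration, post-compound challenge · Compound – 3 µM, single point · Incubation – dye loading 75 min at 37 °C, then 30 min room temperature · Measured by – Fluo-8 intracellular calcium dye fluorescence, real-time kinetic reads · Benchmarks – vehicle and agonist controls · Replicates – singlicate, one well per test compound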
NTR1 agonist: activates human neurotensin receptor 1 | P30989 | NTR1-U2OS beta-arrestin-GFP spot imaging, agonist mode | activation, % at 20 µM | 330,000 compounds, 0.17% hits | AID 493036;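 active = activation at or above 40% of the spot to cytoplasm intensity ratio, with at least 20 cells analyzed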
TAAR1 ag: agonists of human TAAR1; Q96RJ0; CHO RD-HGA16 TAAR1, Fluo-8 calcium fluorescence; vehicle wells 0%, saturating PEA agonist 100%; activation, % at 3 µM; 360,000 compounds, 0.99% hits;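 active = activation above the mean activation of all test compounds in the run plus 3 SD, cut at about 38% in these data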
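System: CHO-derived RD-HGA16 cells with stable Gα16 and human TAAR1. Times: 17-24 h plating, Fluo-8 75 min 37 °C, 30 min RT. Measured by: calcium-sensitive Fluo-8 signal, excitation 470-495, emission 515-575 nm. Read-out basis: % activation relative to PEA EC100 response. Control set: DMSO and PEA EC100. Repeats: no replicates (n 1).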
CHO parental Ca: counter-screen for OX1R antagonists: effect in parental CHO cells. parental CHO-K1, ATP-induced calcium, Fluo-8 fluorescence. inhibition, % at 5.6 µM. 330,000 compounds, 0.63% hits. AID 463079;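 active = inhibition above that plate's mean sample inhibition plus 3 SD, cut at about 26% in these data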
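Material – parental CHO cells · Reagent – ATP stimulus · Compound – single nominal dose of 5.6 µM per compound · Detection – Fluo-8 fluorescence · Read-out basis – percent inhibition of calcium signal · Controls – ATP-challenged DMSO wells low, unchallenged DMSO wells high · Repeats – no replicates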
OX1R antag-2: blocks the human orexin 1 receptor; O43613; CHO/OX1R cells, Fluo-8 calcium fluorescence, orexin A; inhibition, % at 5 µM; 330,000 compounds, 0.43% hits;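 active = inhibition above its plate's threshold, mean inhibition of all tested compounds on the plate plus 3 SD, cut at about 37% in these data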
nonsel antag count: nonselective antagonism, TAAR1 counter-screen; shares compounds with TAAR1 antag; counterscreen cell line, calcium fluorescence, antagonist mode; inhibition, % at 3 µM; 2,400 compounds, 77% hits; AID 651780; in the data active = inhibition above about 22%;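 note: CHO-Ga16 host cells stimulated with ATP at an EC80 level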
TAAR1 ant conf: human TAAR1 antagonism, confirmed; TAAR1-expressing cells, fluorescence antagonist read-out; shares compounds with TAAR1 antag; inhibition, % at 3 µM; AID 651785; 2,400 compounds, 40% hits; in the data active = inhibition above about 49%;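 note: CHO-Ga16 host cells challenged with agonist PEA near its EC80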
Ga16 nonsel ag: counter-screen for TAAR1 antagonists: nonselective Ga16 agonists | shares compounds with TAAR1 antag | Ga16-expressing cells, calcium fluorescence, agonist counterscreen | activation, % at 3 µM | 2,400 compounds, 18% hits; in the data active = activation above about 12%
TAAR1 ag counter: counter-screen for human TAAR1 antagonists: TAAR1 agonists. shares compounds with TAAR1 antag. hTAAR1 cell line, fluorescence activation, agonist mode. activation, % at 3 µM. 2,400 compounds, 2% hits. AID 651955; in the data active = activation above about 37%;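 note: CHO cells stably expressing TAAR1 with calcium dye readout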
Large screens that a line does not name were inactive (follow-up assays come after a bar, where shown). Shown are actives, neighbours in structure and some others; about 4% of the full set was active somewhere.

Cc1nn(-c2ccc(Cl)cc2)c(=O)c2ccccc12	none
Cc1nc(-c2ccc(F)cc2)c(CC(=O)N2CCN(S(=O)(=O)c3cccc(Cl)c3)CC2)s1	TAAR1 antag 51 | nonsel antag count 25 | TAAR1 ant conf inactive | Ga16 nonsel ag inactive | TAAR1 ag counter inactive
CCOC(=O)C1=C(C)NC(C)=C(C(=O)OCC)C1C(=O)OCC(=O)NC1CCCCC1	TAAR1 antag 61.1 | nonsel antag count 27.4 | TAAR1 ant conf 52.0 | Ga16 nonsel ag inactive | TAAR1 ag counter inactive
Oc1c(N=NC(=S)Nc2ccccc2F)c2ccccc2n1Cc1ccccc1F	TAAR1 antag 54.4 | nonsel antag count inactive | TAAR1 ant conf inactive | Ga16 nonsel ag inactive | TAAR1 ag counter inactive
CC(C)C[C@H](NC(=O)c1nc[nH]c1C(=O)NCC(=O)OCc1ccccc1)C(=O)OCc1ccccc1	TAAR1 antag 67 | nonsel antag count inactive | TAAR1 ant conf 53 | Ga16 nonsel ag inactive | TAAR1 ag counter inactive
Cc1cc(C(=O)NCCN2C(=O)S/C(=C\c3cccs3)C2=O)ccc1[N+](=O)[O-]	TAAR1 antag 57 | nonsel antag count 38 | TAAR1 ant conf inactive | Ga16 nonsel ag inactive | TAAR1 ag counter inactive
Cc1ccc(C)c(NC(=O)COc2cccc3c2CCN(Cc2ccccc2)C3=O)c1	TAAR1 antag 63 | nonsel antag count 27 | TAAR1 ant conf inactive | Ga16 nonsel ag inactive | TAAR1 ag counter inactive
Cc1ccc(S(=O)(=O)NC2CCCc3ccccc32)cc1C (stereo unspecified)	TAAR1 antag 50.4 | nonsel antag count inactive | TAAR1 ant conf inactive | Ga16 nonsel ag inactive | TAAR1 ag counter inactive
CCN(CC)S(=O)(=O)c1ccc(C(C)NCC(=O)Nc2ccccc2C(=O)NC2CC2)cc1 (stereo unspecified)	TAAR1 antag 59 (no result: OX1R antag-1, CHO parental Ca, OX1R antag-2) | nonsel antag count 33 | TAAR1 ant conf 52 | Ga16 nonsel ag inactive | TAAR1 ag counter inactive
CCOc1ccccc1NC(=O)CN1CCC(NC(=O)Nc2ccccc2)CC1	none
COc1cc2cc(CN(Cc3nnnn3Cc3ccco3)C3CCCCC3)c(=O)[nH]c2cc1OC	none
COc1ccc2cc(C3=CC(=O)CC(C)(C)C3=O)ccc2c1	TAAR1 antag 61 (no result: OX1R antag-1, NTR1 agonist, CHO parental Ca, OX1R antag-2) | nonsel antag count 26 | TAAR1 ant conf inactive | Ga16 nonsel ag inactive | TAAR1 ag counter inactive
COc1ccc(CNC(=O)COc2cc3c(c4oc(=O)cc(C)c24)CCC(C)(C)O3)c(OC)c1	TAAR1 antag 73.2 (no result: OX1R antag-1, NTR1 agonist, CHO parental Ca, OX1R antag-2) | nonsel antag count 24.9 | TAAR1 ant conf inactive | Ga16 nonsel ag inactive | TAAR1 ag counter inactive
O=C(CSc1ccccc1)N1CCCC(Nc2ccccc2)C1 (stereo unspecified)	none
Cc1sc2ncnc(N3CCC(C(=O)N(C)CC(=O)Nc4cccc(F)c4)CC3)c2c1C	TAAR1 antag 67.7 (no result: OX1R antag-1, NTR1 agonist, CHO parental Ca, OX1R antag-2) | nonsel antag count 32.4 | TAAR1 ant conf 54.8 | Ga16 nonsel ag 12.7 | TAAR1 ag counter inactive
C=C(C)C1CCC(C)=C1COC(=O)Nc1ccccc1 (stereo unspecified)	TAAR1 antag 53.4 | nonsel antag count inactive | TAAR1 ant conf inactive | Ga16 nonsel ag inactive | TAAR1 ag counter inactive
CCc1ccc(NC(=O)c2cnc(N3CCN(c4ccccn4)CC3)c3ccccc23)cc1	TAAR1 antag 68 | nonsel antag count 37 | TAAR1 ant conf 55 | Ga16 nonsel ag 12 | TAAR1 ag counter inactive
Cc1nc(CC(C)C)cc(C(=O)N2CCCC(CNS(=O)(=O)c3cccs3)C2)n1 (stereo unspecified)	none
Cc1ccc2c(c1)c(-c1csc(N)n1)c(C)n2C	none
COc1ccc(C2=NS(=O)(=O)N(C)C(C(=O)N3CCc4ccccc4C3)=C2)cc1OC	TAAR1 antag 68 | nonsel antag count 40 | TAAR1 ant conf 50 | Ga16 nonsel ag inactive | TAAR1 ag counter 51
O=C(Cc1ccccc1F)Nc1nc(-c2ccc(F)c(F)c2)cs1	TAAR1 antag 68 | nonsel antag count 24 | TAAR1 ant conf 50 | Ga16 nonsel ag inactive | TAAR1 ag counter inactive
CC1=NN(c2ccccc2)C(=O)/C1=C/N(C)C	none
Cc1ccc(/C=N/NC(=O)Cn2cnc3ccccc32)cc1	none
O=C(CCS(=O)(=O)c1cccs1)N1CCN(c2ccc(F)cc2)CC1	none
O=C(Nc1cccc(Cl)c1)Nn1cnnc1	none
CN(CC(=O)Nc1ccc(Cl)cc1)C(=O)c1cc(-c2cccs2)nn1-c1ccccc1	TAAR1 antag 66 | nonsel antag count 25 | TAAR1 ant conf inactive | Ga16 nonsel ag inactive | TAAR1 ag counter inactive
COc1cccc(N2CCN(c3ccc(S(=O)(=O)N4CCN(C)CC4)cc3[N+](=O)[O-])CC2)c1	none
CC(C)Oc1ccccc1/C=N/NC(=O)C1CC1	TAAR1 antag 103.8 | nonsel antag count inactive | TAAR1 ant conf inactive | Ga16 nonsel ag inactive | TAAR1 ag counter inactive
COc1ccc(CCNc2cn[nH]c(=O)c2Cl)cc1OC	none
COc1cc(-c2noc(C)c2/C=C/c2cccc([N+](=O)[O-])c2)cc(OC)c1OC	TAAR1 antag 74 | nonsel antag count 28 | TAAR1 ant conf inactive | Ga16 nonsel ag inactive | TAAR1 ag counter inactive
Cc1nonc1C(=O)N/N=C/c1ccncc1	none
COc1ccc(CNC(=O)COc2ccc(Br)c(C)c2)cc1	none
COC(=O)c1oc2c(c1C)C1(CCC2)SCCS1	TAAR1 antag 95.3 | nonsel antag count inactive | TAAR1 ant conf 82.5 | Ga16 nonsel ag inactive | TAAR1 ag counter inactive
O=C(N[C@H](Cc1ccccc1)C(=O)O)[C@H]1O[C@@H](n2ccc(=O)[nH]c2=O)[C@H](O)[C@@H]1O	none (no result: OX1R antag-1, NTR1 agonist, CHO parental Ca, OX1R antag-2)
Clc1nnc2c3ccccc3ccn12	none (no result: OX1R antag-1, NTR1 agonist, CHO parental Ca, OX1R antag-2)
COC(=O)[C@@]12CCCN1[C@H](c1ccc(-c3ccccc3)c(OC)c1)[C@H]1C(=O)N(C)C(=O)[C@H]12	none
CCOC(=O)c1c(C)[nH]c(C(=O)OCC(=O)Nc2ccc(Cl)cn2)c1C	none
